Converted amounts (≈) assume the structure as drawn.
Key:
Assay type in all cases: functional
[1] = test system: Staphylococcus aureus; test: Antibacterial activity against tetracycline-susceptible Staphylococcus aureus ATCC 13709 Smith isolate SA100
How it was run: (§1)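 Broth microdilution MIC following CLSI methods in cation-adjusted Mueller Hinton broth, prepared fresh and held at 4 °C before testing. Defibrinated horse blood added to the medium where appropriate. Runs accepted when quality control ranges for comparator antibiotics and ATCC QC strains were met.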

[2] = test system: Staphylococcus aureus; test: Antibacterial activity against Staphylococcus aureus ATCC 13709 infected in CD-1 mouse assessed as increase in survival at 30 mg/kg, po administered as single dose 1 hr post infection measured after 48 hrs post infection
How it was run: (§2)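 Mouse septicemia screen: S. aureus grown to log phase, diluted in 5% mucin to give 90% mortality within 48 h, inoculum 1.98 × 10⁶ CFU/mouse, 0.5 mL intraperitoneal into female CD-1 mice (18−20 g). Six mice per group. Single 30 mg/kg oral gavage or 3 mg/kg IV dose 1 h post infection. Infection controls received sterile water vehicle. Survival recorded at 48 h.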

[3] = test system: Staphylococcus aureus; test: Antibacterial activity against Staphylococcus aureus ATCC 13709 infected in CD-1 mouse assessed as increase in survival at 3 mg/kg, iv administered as single dose 1 hr post infection measured after 48 hrs post infection; how it was run: as §2
[4] = test system: Streptococcus pneumoniae; test: Antibacterial activity against tetracycline-resistant Streptococcus pneumoniae isolate 160 expressing tetM gene
[5] = test system: Escherichia coli; test: Antibacterial activity against Escherichia coli ATCC 25922 isolate 107
How it was run: (§3)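 MIC by broth microdilution in liquid medium per CLSI, in cation-adjusted Mueller Hinton broth made fresh and held at 4 °C before testing. Horse blood (defibrinated) added to the medium where appropriate. Runs were accepted only when the comparator antibiotics and ATCC QC strains fell within their recommended ranges.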

[6] = test system: Escherichia coli; test: Antibacterial activity against Escherichia coli isolate EC155 expressing tetA gene; how it was run: as §3
[7] = test system: Staphylococcus aureus; test: Antibacterial activity against tetracycline-resistant Staphylococcus aureus isolate SA158 expressing TetK gene
[8] = test system: Streptococcus pneumoniae; test: Antibacterial activity against Streptococcus pneumoniae ATCC 49619 isolate 106; how it was run: as §3
[9] = test system: Staphylococcus aureus; test: Antibacterial activity against tetracycline-resistant Staphylococcus aureus isolate SA161 expressing TetM gene; how it was run: as §1
[10] = test system: Klebsiella pneumoniae; test: Antibacterial activity against Klebsiella pneumoniae ATCC 13883; how it was run: as §3
[11] = test system: Staphylococcus aureus; test: Antibacterial activity against Staphylococcus aureus ATCC 13709 infected in po dosed CD-1 mouse assessed as increase in survival administered as single dose 1 hr post infection measured after 48 hrs post infection; settings: ATCC 13709, po, read-out: PD50

| Structure (SMILES) | MIC [1] | survival at 30 mg/kg [2] | survival at 3 mg/kg [3] | MIC [4] | MIC [5] | MIC [6] | MIC [7] | MIC [8] | MIC [9] | MIC [10] | ED50 [11] |
| --- | --- | --- | --- | --- | --- | --- | --- | --- | --- | --- | --- |
| CCN1CCC[C@H]1C(=O)Nc1cc(F)c2c(c1O)C(=O)C1=C(O)[C@]3(O)C(=O)C(C(N)=O)=C(O)[C@@H](N(C)C)[C@@H]3C[C@@H]1C2 | 0.031 µg/mL (≈ 0.0541 µM) | 40% | 67% | ≤ 0.016 µg/mL | 0.13 µg/mL (≈ 0.227 µM) | 4 µg/mL (≈ 6.99 µM) | 0.031 µg/mL (≈ 0.0541 µM) | ≤ 0.016 µg/mL | 0.13 µg/mL (≈ 0.227 µM) | – | – |
| CN(C)[C@@H]1C(O)=C(C(N)=O)C(=O)[C@@]2(O)C(O)=C3C(=O)c4c(O)c(NC(=O)[C@@H]5C[C@H](F)CN5C)cc(F)c4C[C@H]3C[C@@H]12 | 0.13 µg/mL (≈ 0.225 µM) | 33% | 83% | 0.016 µg/mL (≈ 0.0278 µM) | 2 µg/mL (≈ 3.47 µM) | > 32 µg/mL | 0.063 µg/mL (≈ 0.109 µM) | 0.016 µg/mL (≈ 0.0278 µM) | 0.5 µg/mL (≈ 0.867 µM) | 16 µg/mL (≈ 27.8 µM) | – |
| CN(C)[C@@H]1C(O)=C(C(N)=O)C(=O)[C@@]2(O)C(O)=C3C(=O)c4c(O)c(NC(=O)c5ccccn5)cc(F)c4C[C@H]3C[C@@H]12 | 0.13 µg/mL (≈ 0.235 µM) | 0% | 0% | 8 µg/mL (≈ 14.5 µM) | > 32 µg/mL | > 32 µg/mL | 0.13 µg/mL (≈ 0.235 µM) | 4 µg/mL (≈ 7.24 µM) | 0.13 µg/mL (≈ 0.235 µM) | > 32 µg/mL | > 30 mg/kg |
| CN(C)[C@@H]1C(O)=C(C(N)=O)C(=O)[C@@]2(O)C(O)=C3C(=O)c4c(O)c(NC(=O)c5nccs5)cc(F)c4C[C@H]3C[C@@H]12 | 0.063 µg/mL (≈ 0.113 µM) | 0% | 17% | 4 µg/mL (≈ 7.16 µM) | > 32 µg/mL | > 32 µg/mL | 0.063 µg/mL (≈ 0.113 µM) | 2 µg/mL (≈ 3.58 µM) | 0.13 µg/mL (≈ 0.233 µM) | > 32 µg/mL | – |
| CCCNc1cc(F)c2c(c1O)C(=O)C1=C(O)[C@]3(O)C(=O)C(C(N)=O)=C(O)[C@@H](N(C)C)[C@@H]3C[C@@H]1C2 | 0.5 µg/mL (≈ 1.02 µM) | – | – | 4 µg/mL (≈ 8.17 µM) | 32 µg/mL (≈ 65.4 µM) | > 32 µg/mL | 0.5 µg/mL (≈ 1.02 µM) | 1 µg/mL (≈ 2.04 µM) | 0.5 µg/mL (≈ 1.02 µM) | > 32 µg/mL | – |
| CN(C)[C@@H]1C(O)=C(C(N)=O)C(=O)[C@@]2(O)C(O)=C3C(=O)c4c(O)c(NCC(C)(C)C)cc(F)c4C[C@H]3C[C@@H]12 | 0.25 µg/mL (≈ 0.483 µM) | – | – | 16 µg/mL (≈ 30.9 µM) | > 32 µg/mL | > 32 µg/mL | 0.25 µg/mL (≈ 0.483 µM) | 4 µg/mL (≈ 7.73 µM) | 2 µg/mL (≈ 3.86 µM) | > 32 µg/mL | – |
| CN(C)[C@@H]1C(O)=C(C(N)=O)C(=O)[C@@]2(O)C(O)=C3C(=O)c4c(O)c(CNCC(C)(C)C)cc(F)c4C[C@H]3C[C@@H]12 | 2 µg/mL (≈ 3.76 µM) | – | – | 0.25 µg/mL (≈ 0.47 µM) | 4 µg/mL (≈ 7.52 µM) | 16 µg/mL (≈ 30.1 µM) | 2 µg/mL (≈ 3.76 µM) | 0.25 µg/mL (≈ 0.47 µM) | 4 µg/mL (≈ 7.52 µM) | 8 µg/mL (≈ 15 µM) | – |
| CN(C)[C@@H]1C(O)=C(C(N)=O)C(=O)[C@@]2(O)C(O)=C3C(=O)c4c(O)c(CNC(=O)CNC(C)(C)C)cc(F)c4C[C@H]3C[C@@H]12 | 16 µg/mL (≈ 27.8 µM) | – | – | 4 µg/mL (≈ 6.96 µM) | 32 µg/mL (≈ 55.7 µM) | > 32 µg/mL | 16 µg/mL (≈ 27.8 µM) | 0.5 µg/mL (≈ 0.87 µM) | > 32 µg/mL | > 32 µg/mL | – |
| CN(C)[C@@H]1C(O)=C(C(N)=O)C(=O)[C@@]2(O)C(O)=C3C(=O)c4c(O)c(NC(=O)[C@@H]5CCCN5)cc(F)c4C[C@H]3C[C@@H]12 | 0.25 µg/mL (≈ 0.459 µM) | 0% | 100% | 0.016 µg/mL (≈ 0.0294 µM) | 1 µg/mL (≈ 1.84 µM) | 16 µg/mL (≈ 29.4 µM) | 0.5 µg/mL (≈ 0.918 µM) | 0.016 µg/mL (≈ 0.0294 µM) | 0.5 µg/mL (≈ 0.918 µM) | 1 µg/mL (≈ 1.84 µM) | – |
| CN(C)[C@@H]1C(O)=C(C(N)=O)C(=O)[C@@]2(O)C(O)=C3C(=O)c4c(O)c(NC(=O)CN5CCCC5)cc(F)c4C[C@H]3C[C@@H]12 [ERAVACYCLINE] | 0.016 µg/mL (≈ 0.0286 µM) | – | – | 0.016 µg/mL (≈ 0.0286 µM) | 0.016 µg/mL (≈ 0.0286 µM) | 1 µg/mL (≈ 1.79 µM) | 0.016 µg/mL (≈ 0.0286 µM) | 0.016 µg/mL (≈ 0.0286 µM) | 0.016 µg/mL (≈ 0.0286 µM) | 0.125 µg/mL (≈ 0.224 µM) | – |
